Assay outcomes: PubChem, several laboratories
Only some compounds are listed: those with a hit (about 2.3% of all), similar ones and a draw of the others.
Apaf-1 inh – inhibitors of human Apaf-1 apoptosome. 330,000 compounds, 0.71% hits. reconstituted apoptosome caspase-3 activity, DEVD-Rh110 fluorescence. O14727. inhibition, % at 20 µM; active = inhibition of at least 40% at 20 µM
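System: Apoptosome proteins | Medium: Hepes pH 7.5 with detergent and BSA | Also added: Cytochrome c trigger plus (Z-DEVD)2-Rh110 caspase-3 substrate | Incubation: 30 min compound preincubation, 50 min activation, room temperature | Detection: Rhodamine 110 fluorescence at Ex 480/Em 540 nm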
PAFAH1B3 FP inh – blocks human PAF acetylhydrolase 1B catalytic subunit 3; 340,000 compounds, 0.28% hits; Q15102; inhibition, % at 3.39 µM; recombinant PAFAH1B3, FP-rhodamine probe, fluorescence polarization;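 active = inhibition above the screen-wide average of all tested compounds plus 3 SD, cut at about 25% in these data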
TDP2 absorb – TDP2 (human) inhibition, absorbance primary screen; AID 720702; O95551; 370,000 compounds, 0.34% hits; recombinant TDP2, T5PNP hydrolysis, p-nitrophenol absorbance 415 nm; inhibition, % at 12.8 µM;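 active = inhibition above the mean of all tested compounds plus 3 SD, set per campaign, cut at about 25% in these data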
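Incubation: 2 h at 37 °C; Test system: recombinant human TDP2; Quantity: enzyme 120 nM; Read-out basis: percent inhibition; Medium: 50 mM Tris-HCl pH 7.5 with Mg2+, KCl, DTT, BSA; Repeats: single replicate; Compound: 12.8 µM single point, 1% DMSO; Signal: epi absorbance; Reagent: 5 mM T5PNP chromogenic substrate; Benchmarks: no-enzyme high, DMSO-plus-enzyme low.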
PAFAH2 inh – PAFAH2 (human) inhibition; Q99487; recombinant PAFAH2, FP-rhodamine activity probe, fluorescence polarization; inhibition, % at 3.39 µM; 340,000 compounds, 0.99% hits; AID 492956;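 active = inhibition above the mean over all tested compounds plus 3 SD, cut at about 30% in these data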;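 note: inhibitors block probe labeling of enzyme so polarization drops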
PAFAH1B2 inh – PAFAH1B2 (human) inhibition. recombinant PAFAH1B2, FP-rhodamine activity probe, fluorescence polarization. inhibition, % at 3.39 µM. 340,000 compounds, 1.2% hits. AID 492953;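 active = inhibition above the mean of all tested compounds plus 3 SD, cut at about 24% in these data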
PAFAH2 confirm – PAFAH2 (human) inhibition, confirmed; shares compounds with PAFAH2 inh; recombinant PAFAH2, FP-rhodamine activity probe, fluorescence polarization; inhibition, % at 3.39 µM; 2,300 compounds, 65% hits;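 active = mean inhibition over three repeats above a set limit taken from the earlier primary screen, cut at about 30% in these data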;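 note: inhibitor blocks binding of rhodamine activity probe so polarization falls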
Hits are given with their value; – = inactive; · = no result given.

SMILES | Apaf-1 inh | PAFAH1B3 FP inh | TDP2 absorb | PAFAH2 inh | PAFAH1B2 inh | PAFAH2 confirm
C/C(=N\OC(=O)c1ccc(C)cc1)c1sc(C)nc1C | – | – | – | 55 | – | 43
C=CCN1C(=O)[C@@H](CC(=O)NCc2cccc3ccccc23)[C@]2(C(=O)OC)CCCCC=C12 | · | · | – | · | · | ·
O=C(NCC1CCN(C(=O)C(=O)c2cccs2)CC1)c1cccnc1 | · | · | – | · | · | ·
COC(=O)C1=C(C)N(Cc2cccc(C(F)(F)F)c2)C(=NCC2CC2)NC1c1cccc(C(F)(F)F)c1 (stereo unspecified) | · | · | – | · | · | ·
C=CCN=C1NC(c2ccccc2C(F)(F)F)C(C(=O)OC)=C(C)N1Cc1ccc(C(F)(F)F)cc1 (stereo unspecified) | · | · | – | · | · | ·
CCCCNC(=O)c1ccccc1NC(=O)c1ccc2c(c1)OCO2 | – | – | – | 47 | – | 38
CCN1CCN(CC(=O)Nc2cc(S(=O)(=O)N(CC)c3ccccc3)ccc2Cl)CC1 | – | – | – | – | – | ·
CC(=O)c1cccc(NC(=O)COC(=O)CC2CC3CCC2C3)c1 (stereo unspecified) | – | – | – | 75 | – | 63
COc1ccc(/C=C2\SC(=S)N(C(Cc3ccccc3)C(=O)O)C2=O)cc1 (stereo unspecified) | – | – | – | – | – | ·
COc1ccc(C(=O)COC(=O)c2cccs2)cc1 | – | – | – | – | – | ·
COc1cccc(CC(=O)O[C@@H]2CCC[C@@]3(C(=O)N(Cc4ccccc4)c4ccccc43)[C@H]2NC(=O)CCc2ccccc2)c1 | · | · | – | · | · | ·
O=C(/C=C/c1ccccc1)OCCN=C1NS(=O)(=O)c2ccccc21 | – | – | – | 30 | – | –
Cc1nn(CCC(=O)NNC(=O)Nc2ccccc2F)c(C)c1[N+](=O)[O-] | · | · | – | · | · | ·
O=C(COC(=O)c1ccc(Br)cc1)NCc1ccc(F)cc1 | – | – | – | 42 | – | –
CCSC1=N/C(=C\c2ccc(C(=O)O)cc2)C(=O)S1 | – | – | – | 31.2 | – | –
O=C(NC1CCCCC1)C(c1ccncc1)N(CC1CCCO1)C(=O)C(F)(F)F (stereo unspecified) | – | – | – | 41 | – | –
N/C(=N\OC(=O)c1ccc2c(c1)OCO2)c1cccc([N+](=O)[O-])c1 | – | – | – | – | – | ·
Cc1cccc(NC(=O)COC(=O)c2cccs2)c1C | – | – | – | 68.5 | – | 55.9
COc1cc2c(cc1OC)-c1cc(NCc3ccccn3)nc(=O)n1CC2 | – | – | – | 31 | – | –
Cc1ccc(S(=O)(=O)N2CCOCC2)cc1NC(=O)COC(=O)c1cnc(Cl)c(Cl)c1 | – | – | – | – | – | ·
O=C(COC(=O)c1ccc(O)cc1O)NCCN1C(=O)CSC1=O | – | – | – | – | – | ·
O=C(O)C(Cc1ccccc1)N1C(=O)/C(=C/C=C/c2ccco2)SC1=S (stereo unspecified) | · | – | – | 60 | – | 47
O=C(COC(=O)c1ccc2c(c1)OCCO2)Nc1cc(S(=O)(=O)N2CCOCC2)ccc1Cl | – | – | – | 64 | – | 44
O=C(CSc1nc2ccccc2nc1N1CCOCC1)N1CCN(c2cccc(C(F)(F)F)c2)CC1 | · | · | – | · | · | ·
O=C(OCc1nc2ccccc2s1)c1cccc(S(=O)(=O)N2CCOCC2)c1 | – | – | – | 45 | – | –
SMILES | Apaf-1 inh | PAFAH1B3 FP inh | TDP2 absorb | PAFAH2 inh | PAFAH1B2 inh | PAFAH2 confirm
CCOc1cc(/C=C2/SC(=S)N(CC(=O)O)C2=O)ccc1OC(=O)c1cccs1 | – | – | – | – | – | ·
Nc1ccc(C(=O)OCc2nc3ccccc3s2)cc1 | – | – | – | 60 | – | 48
O=C1CCCC(O)=C1N=Nc1ccc(Cl)c(Cl)c1 | – | – | – | 33 | – | –
Cc1cccc(/C(N)=N/OC(=O)c2ccc3c(c2)OCO3)c1 | – | – | – | 42.0 | – | 36.3
CC(C)OC(=O)c1ccc(NCc2cc(O)ccc2O)cc1 | · | – | – | – | – | ·
CCOC(=O)Cc1csc(NS(=O)(=O)c2ccc(Cl)cc2)n1 | – | – | – | – | – | ·
O=C(NCCc1c[nH]c2ccccc12)OCc1cn(-c2ccc(F)cc2)nn1 | · | · | – | · | · | ·
Cn1nc(C(=O)Nc2ccc(Br)cc2)cc1C(=O)Nc1ccc(Br)cc1 | – | – | – | – | – | ·
COc1ccc(C(=O)C2C(c3ccc(-c4ccccc4[N+](=O)[O-])o3)NC(=O)NC2(O)C(F)(F)F)cc1 (stereo unspecified) | – | – | – | – | – | ·
Cc1ccsc1C(=O)OCC(=O)NC1CCCC1 | – | – | – | 63 | – | 47
O=C(OCc1cn(Cc2cccc(F)c2)nn1)N1CCOCC1 | · | · | – | · | · | ·
N#Cc1cccc(Cn2ccc3ccc(-c4ccc5ccn(Cc6ccccc6)c5c4)cc32)c1 | · | · | – | · | · | ·
COc1ccccc1C/C(N)=N/OC(=O)c1ccc2c(c1)OCO2 | – | – | – | 76.6 | – | 79.4
COc1ccc(CNC(=O)C2(CC3CC(c4ccccc4)=NO3)CCN(C(=O)Cc3ccc(F)cc3)CC2)cc1 (stereo unspecified) | – | – | – | – | – | ·
Cc1cc(C(=O)O)ccc1-c1ccc(/C=C2\NC(=O)N(Cc3ccccc3Cl)C2=O)o1 | – | – | · | 33 | – | –
CN1CC(O)([C@H](Cc2ccccc2)NC(=O)OC(C)(C)C)OCC1C(=O)NCc1cccc2ccccc12 (stereo partly specified) | · | · | – | · | · | ·
COc1ccc(C(=O)N/N=C/c2cc3ccccc3[nH]c2=S)cc1 | – | – | – | 43 | – | –
COc1ccc(NC(=O)CCCNS(=O)(=O)c2ccc3[nH]c(=O)oc3c2)cc1OC | · | · | – | · | · | ·
CCCCC[C@H](O)/C=C/[C@H]1[C@H](O)CC(=O)[C@@H]1CCCCCCC(=O)O | – | · | · | · | · | ·
O=C(Cc1ccc(-c2ccccc2)cc1)Nc1ncccc1O | – | – | – | 32 | – | –
CCC(CC)C(=O)OCC(=O)Nc1cccc([N+](=O)[O-])c1 | – | – | – | 36 | – | –
CC(C)C1=NN2C(=N)CC(=O)N=C2S1 | – | – | – | – | – | ·
N/C(=N\OC(=O)CCC1CCCC1)c1ccccc1 | – | – | – | – | – | ·
Cc1ccc(NCc2nc3ccccc3n2C)cc1 | – | – | – | – | – | ·
CC1CCCCN1S(=O)(=O)c1ccc(C(=O)Nc2ccccc2-c2nc3ccccc3[nH]2)cc1 (stereo unspecified) | – | – | – | 37 | – | –
Cc1ccc(S(=O)(=O)N2CCOCC2)cc1NC(=O)COC(=O)c1ccc2c(c1)OCCO2 | – | – | – | 70 | – | 59
CCCC[C@H](C(=O)N(C)c1cccc(OC)c1)[C@@H](O)c1ccc(Cl)cc1 | · | · | – | · | · | ·
CC/C(=N/OC(=O)c1cccc(C)c1)C(=O)c1cccs1 | – | – | – | 37 | – | –
Cc1ccc(S(=O)(=O)N2CCOCC2)cc1NC(=O)COC(=O)c1ccc2c(c1)OCO2 | – | – | – | 64 | – | 52
O=C(O)CN=C(NS(=O)(=O)c1ccc(Cl)cc1)c1ccccc1 | – | – | – | 35 | – | –
